Measurements reported in ChEMBL document CHEMBL3091381, “In vitro cytotoxicity on human ovarian cancer cells by T-type calcium channel blockers” (Bioorg Med Chem Lett, 2013).
pIC50: −log10 of the molar value. The source made the active and inactive calls. No cut-off for these calls is given here.

Tests used:
[1] = Cytotoxicity against human paclitaxel-resistant A2780T cells after 48 hrs by MTT assay; type: functional, cell-based; conditions: A2780/Taxol
How it was run: (§1)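 MTT viability assay. Cells were seeded and grown 24 h, then exposed 48 h to a range of concentrations of test agent in DMSO (0.1% final), with vehicle-matched DMSO controls. Medium was replaced by 0.5 mg/mL MTT in RPMI with 10% FBS for 2 h at 37 °C. Dye was solubilized and absorbance read. IC50 from dose–response curves, three independent experiments.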

[2] = system: A2780; assay: Cytotoxicity against human A2780 cells after 48 hrs by MTT assay; type: functional, cell-based; conditions: A2780, 48 h; how it was run: as §1
[3] = system: SK-OV-3; assay: Cytotoxicity against human SKOV3 cells after 48 hrs by MTT assay; type: functional, cell-based; conditions: SK-OV-3, 48 h; how it was run: as §1
[4] = molecular target: T1, Voltage-dependent T-type calcium channel subunit alpha-1G (Homo sapiens, UniProt O43497); assay: Inhibition of t-type Cav3.1 channel (unknown origin) expressed in HEK293 cells assessed as inhibition of 50 ms depolarizing voltage step-induced current by whole cell patch-clamp method; type: cell-based
[5] = molecular target: T1, Voltage-dependent T-type calcium channel subunit alpha-1G; assay: Inhibition of t-type Cav3.1 channel (unknown origin) expressed in HEK293 cells assessed as inhibition of 50 ms depolarizing voltage step-induced current at 1 uM by whole cell patch-clamp method relative to control; type: cell-based
[6] = Ratio of IC50 for mibefradil to compound IC50 for human paclitaxel-resistant A2780T cells; type: functional
[7] = system: A2780; assay: Induction of apoptosis in human A2780 cells assessed as cell shrinkage, membrane blebbing, chromatin condensation and apoptotic body formation at 6 uM after 24 hrs by DAPI staining; type: functional, cell-based
How it was run: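 A2780 cells exposed 24 h to 6 µM compound, then fixed, washed three times in PBS and stained 5 min with 0.1 µg/mL DAPI. Cells were washed, mounted in PBS with 10% glycerol and examined by fluorescence microscopy for shrinkage, blebbing, chromatin condensation and apoptotic bodies.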

[8] = Cell cycle arrest in human paclitaxel-resistant A2780T cells assessed as accumulation at sub-G1 phase after 24 hrs by FACS analysis; type: functional, cell-based; conditions: A2780/Taxol, in the assay text read “G1 phase” for “sub-G1 phase”
How it was run: (§2)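 A2780 or paclitaxel-resistant A2780-T cells treated 24 h with compound at 0, 2, 4, 6 or 8 µM, depending on the series. Fixed cells were washed in PBS and stained 30 min in the dark with PI plus 100 µg/mL DNase-free RNase A. Phase distribution was read by flow cytometry. Means ± SD of three independent experiments; ANOVA with Dunnett's post-hoc test versus untreated control.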

[9] = system: A2780; assay: Cell cycle arrest in human A2780 cells assessed as accumulation at sub-G1 phase after 24 hrs by FACS analysis; type: functional, cell-based; conditions: in the assay text read “G1 phase” for “sub-G1 phase”; how it was run: as §2
[10] = system: Mus musculus; assay: Toxicity in BALB/c mouse assessed as mortality at 40 mg/kg, po for 2 weeks; type: organism-based; parameters: dose 40 mg/kg, route oral; conditions: in vivo, 336 h
[11] = system: A2780; assay: Cell cycle arrest in human A2780 cells assessed as accumulation at G2/M phase at 6 uM after 24 hrs by FACS analysis; type: functional; how it was run: as §2
[12] = system: A2780; assay: Cell cycle arrest in human A2780 cells assessed as accumulation at S phase at 6 uM after 24 hrs by FACS analysis; type: functional; how it was run: as §2
[13] = system: A2780; assay: Cell cycle arrest in human A2780 cells assessed as accumulation at sub-G1 phase at 6 uM after 24 hrs by FACS analysis; type: functional; how it was run: as §2
[14] = system: A2780; assay: Cell cycle arrest in human A2780 cells assessed as accumulation at G0/G1 phase at 6 uM after 24 hrs by FACS analysis; type: functional; how it was run: as §2
[15] = system: HEK293; assay: Cytotoxicity against human HEK293 cells after 48 hrs by MTT assay; type: cell-based; conditions: HEK293, 48 h; how it was run: as §1
[16] = Cell cycle arrest in human paclitaxel-resistant A2780T cells assessed as accumulation at sub-G1 phase at 8 uM after 24 hrs by FACS analysis; type: functional, cell-based; conditions: A2780/Taxol; how it was run: as §2
[17] = system: A2780; assay: Cell cycle arrest in human A2780 cells assessed as accumulation at sub-G1 phase at 2 to 4 uM after 24 hrs by FACS analysis; type: functional; how it was run: as §2
[18] = Cell cycle arrest in human paclitaxel-resistant A2780T cells assessed as accumulation at sub-G1 phase at 2 to 4 uM after 24 hrs by FACS analysis; type: functional, cell-based; conditions: A2780/Taxol; how it was run: as §2
[19] = system: A2780; assay: Cell cycle arrest in human A2780 cells assessed as accumulation at sub-G1 phase at 8 uM after 24 hrs by FACS analysis (reference value: 3.1%); type: functional; how it was run: as §2

T1 sequence (O43497 whole entry): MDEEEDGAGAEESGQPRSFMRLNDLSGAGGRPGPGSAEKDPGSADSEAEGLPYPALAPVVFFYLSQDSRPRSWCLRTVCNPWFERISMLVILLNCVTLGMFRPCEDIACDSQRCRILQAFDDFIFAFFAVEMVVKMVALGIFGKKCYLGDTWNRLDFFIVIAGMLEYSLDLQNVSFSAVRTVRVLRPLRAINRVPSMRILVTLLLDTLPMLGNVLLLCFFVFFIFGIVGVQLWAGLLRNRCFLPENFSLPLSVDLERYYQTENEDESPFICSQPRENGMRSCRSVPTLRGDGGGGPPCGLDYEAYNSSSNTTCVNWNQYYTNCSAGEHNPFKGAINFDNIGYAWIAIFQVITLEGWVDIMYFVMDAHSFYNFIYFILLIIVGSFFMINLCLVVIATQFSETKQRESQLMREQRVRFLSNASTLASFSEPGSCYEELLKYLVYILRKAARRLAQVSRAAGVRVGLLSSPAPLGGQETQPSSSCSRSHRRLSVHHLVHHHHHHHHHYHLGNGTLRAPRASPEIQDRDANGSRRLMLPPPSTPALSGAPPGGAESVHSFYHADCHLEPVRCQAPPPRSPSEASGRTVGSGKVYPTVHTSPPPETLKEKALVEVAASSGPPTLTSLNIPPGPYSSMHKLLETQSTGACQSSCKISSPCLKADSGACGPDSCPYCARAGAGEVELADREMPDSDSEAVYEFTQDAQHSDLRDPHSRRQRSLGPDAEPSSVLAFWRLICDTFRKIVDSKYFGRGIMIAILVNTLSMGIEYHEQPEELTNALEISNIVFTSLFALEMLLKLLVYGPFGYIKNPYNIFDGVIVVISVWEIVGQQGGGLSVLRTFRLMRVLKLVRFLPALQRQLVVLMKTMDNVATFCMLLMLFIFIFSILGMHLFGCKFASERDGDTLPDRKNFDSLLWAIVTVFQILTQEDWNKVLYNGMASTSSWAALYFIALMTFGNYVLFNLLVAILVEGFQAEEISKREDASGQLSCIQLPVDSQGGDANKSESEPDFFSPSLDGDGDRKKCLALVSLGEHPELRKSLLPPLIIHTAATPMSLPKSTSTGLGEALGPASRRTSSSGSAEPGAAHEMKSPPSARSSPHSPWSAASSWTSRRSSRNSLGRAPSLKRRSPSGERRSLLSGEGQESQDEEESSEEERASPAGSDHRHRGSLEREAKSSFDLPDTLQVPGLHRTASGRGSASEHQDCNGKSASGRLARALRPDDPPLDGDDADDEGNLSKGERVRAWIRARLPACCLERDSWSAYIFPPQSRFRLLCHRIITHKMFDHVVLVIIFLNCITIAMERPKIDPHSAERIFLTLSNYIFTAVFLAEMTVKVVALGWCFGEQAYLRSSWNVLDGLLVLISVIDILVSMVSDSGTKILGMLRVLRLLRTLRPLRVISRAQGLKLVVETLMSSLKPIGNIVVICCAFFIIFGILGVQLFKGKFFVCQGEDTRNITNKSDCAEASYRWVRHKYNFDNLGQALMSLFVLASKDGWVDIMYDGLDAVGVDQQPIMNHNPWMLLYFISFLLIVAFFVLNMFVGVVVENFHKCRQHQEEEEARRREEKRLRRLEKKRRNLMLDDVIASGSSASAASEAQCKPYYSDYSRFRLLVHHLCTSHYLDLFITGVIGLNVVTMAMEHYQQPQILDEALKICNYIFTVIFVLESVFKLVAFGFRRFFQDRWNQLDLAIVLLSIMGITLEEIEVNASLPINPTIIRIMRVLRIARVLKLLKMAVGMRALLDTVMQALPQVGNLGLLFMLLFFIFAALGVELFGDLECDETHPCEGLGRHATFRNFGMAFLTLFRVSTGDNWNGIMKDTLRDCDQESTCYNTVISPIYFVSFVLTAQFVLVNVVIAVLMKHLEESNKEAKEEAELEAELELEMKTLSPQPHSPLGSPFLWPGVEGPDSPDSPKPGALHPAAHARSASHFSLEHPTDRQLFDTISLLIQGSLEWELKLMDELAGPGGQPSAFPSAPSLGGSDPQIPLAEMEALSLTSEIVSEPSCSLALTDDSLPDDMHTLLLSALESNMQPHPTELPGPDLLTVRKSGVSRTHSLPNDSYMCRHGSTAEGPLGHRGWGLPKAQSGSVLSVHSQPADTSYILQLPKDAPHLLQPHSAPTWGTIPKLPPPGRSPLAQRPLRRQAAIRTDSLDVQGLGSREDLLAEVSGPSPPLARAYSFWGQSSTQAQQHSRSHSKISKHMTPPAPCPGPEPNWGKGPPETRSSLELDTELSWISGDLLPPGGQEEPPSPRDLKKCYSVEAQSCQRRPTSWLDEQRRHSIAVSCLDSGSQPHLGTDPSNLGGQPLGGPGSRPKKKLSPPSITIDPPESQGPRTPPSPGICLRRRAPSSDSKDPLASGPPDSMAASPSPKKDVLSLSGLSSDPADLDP

Row | Structure (SMILES) | pIC50 [1] | pIC50 [2] | pIC50 [3] | pIC50 [4] | inhibition [5] | further results
1 | CN(C)CCCCN(C)C1=Nc2ccccc2C(CC(=O)NCc2ccccc2)N1c1ccc(-c2ccccc2)cc1 (stereo not given) | 5.40 | 5.78 | 5.01 | 6.51 | 81.7% | 
2 | COCC(=O)O[C@]1(CCN(C)CCCc2nc3ccccc3[nH]2)CCc2cc(F)ccc2[C@@H]1C(C)C [MIBEFRADIL] | 4.45 | 4.62 | 4.69 |  | 55.1% | 
3 | Cc1ccc(CNC(=O)CC2c3ccccc3N=C(N3CCN(CCN(C)C)CC3)N2c2ccc(-c3ccccc3)cc2)cc1 (stereo not given) | 5.45 | 5.80 | 5.63 | 6.34 | 57.8% | 
4 | CN(C)CCCCCN(C)C1=Nc2ccccc2C(CC(=O)NCc2ccccc2)N1c1ccc(-c2ccccn2)cc1 (stereo not given) | < 5.30 |  | 5.62 |  | 30.9% | 
5 | CN(C)CCCCCCN(C)C1=Nc2ccccc2C(CC(=O)NCc2ccccc2)N1c1ccc(-c2ccccc2)cc1 (stereo not given) | 5.76 | 5.92 | 5.24 | 6.26 | 66.7% | Ratio IC50 [6]: 20
6 | COc1ccc(CNC(=O)CC2c3ccccc3N=C(N3CCN(CCN(C)C)CC3)N2c2ccc(-c3ccccc3)cc2)cc1 (stereo not given) | 5.42 | 5.84 | 5.61 | 6.51 | 75.9% | Activity [7]: Active; Activity [8]: Dose-dependent effect; Activity [9]: Dose-dependent effect; Activity [10]: Non-toxic; Activity [11]: 7.3%; Activity [12]: 7.3%; Activity [13]: 21.6%; Activity [14]: 63.8%; pIC50 [15]: 5.03
7 | COc1ccc(CNC(=O)CC2c3ccccc3N=C(N(C)CCCCCN(C)C)N2c2ccc(-c3ccccc3)cc2)cc1 (stereo not given) | 5.60 | 5.86 | 5.35 | 6.41 | 68.2% | 
8 | CN(C)CCN1CCN(C2=Nc3ccccc3C(CC(=O)NCc3ccccc3)N2c2ccc(-c3ccccc3)cc2)CC1 (stereo not given) | 5.62 | 5.86 | 5.71 |  | 46.8% | 
9 | CN(C)CCN1CCN(C2=Nc3ccccc3C(CC(=O)NCc3ccccn3)N2c2ccc(-c3ccccc3)cc2)CC1 (stereo not given) | < 5.30 | 5.31 | 5.29 |  | 43.9% | 
10 | CN(C)CCN1CCN(C2=Nc3ccccc3C(CC(=O)NCc3ccc(F)cc3)N2c2ccc(-c3ccccc3)cc2)CC1 (stereo not given) | 5.40 | 5.80 | 5.51 | 6.49 | 81% | Activity [7]: Active; Activity [8]: Dose-dependent effect; Activity [9]: Dose-dependent effect; Activity [10]: Non-toxic; Activity [11]: 8.1%; Activity [12]: 7.1%; Activity [13]: 18.1%; Activity [14]: 66.7%; pIC50 [15]: 5.00
11 | CN(C)CCN1CCN(C2=Nc3ccccc3C(CC(=O)NCc3ccncc3)N2c2ccc(-c3ccccc3)cc2)CC1 (stereo not given) | < 5.30 | < 5.30 | 4.93 |  | 29.1% | 
12 | CN(C)CCCCCN(C)C1=Nc2ccccc2C(CC(=O)NCc2ccccc2)N1c1ccc(-c2ccccc2)cc1 (stereo not given) | 5.80 | 5.97 | 5.61 | 6.59 | 76.6% | Ratio IC50 [6]: 20; Activity [16]: 95.4%; Activity [17]: 61.4%; Activity [18]: 14.7%; Activity [11]: 5.3%; Activity [19]: 71.4%; Activity [12]: 5.8%; Activity [13]: 63.3%; Activity [14]: 25.6%
13 | CN(C)CCN1CCN(C2=Nc3ccccc3C(CC(=O)NCc3ccccc3)N2c2ccc(-c3ccccn3)cc2)CC1 (stereo not given) | < 5.30 | < 5.30 |  |  | 32.3% | 
